Source: PubChem BioAssay (several laboratories)
BB579 growth dn = chemicals that inhibit yeast BB579 growth in restrictive medium (lifespan-shortening candidates); S. cerevisiae BB579 growth, OD615, 48 h; inhibition, % at 10 µM; 140,000 tested, 0.51% active;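 active = inhibition above a set limit, 3 SD over the mean compound inhibition, cut at about 44% in these data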
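Test system: Saccharomyces cerevisiae DeaD strain BB579, replicative lifespan model yeast | Buffer or medium: Restrictive CSMM-D medium | Doses: One dose, 10 µM compound with 0.25% DMSO | Incubation: 48 h exposure, 30 °C | Detection: Culture absorbance at 615 nm | Control set: Amphotericin B at 10 µg/mL as positive control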
SDO1 yeast rescue = sdo1-depleted yeast growth rescue. 140,000 tested, 0.21% active. z-score at 10 µM. S. cerevisiae sdo1-depleted JHY4D growth rescue, OD600 30 h; stronger effect = higher value; pdr5 snq2 efflux-pump mutant strain;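 active = z-score above 3 at both the 24 hr and the 30 hr optical density reads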;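 note: z-score against mean and SD of all compound wells on the same plate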
MRP-1 activ = MRP-1 activation; H69AR cells + doxorubicin, viability rescue, CellTiter-Glo; viability increase, % at 10 µM; 140,000 tested, 0.61% active; AID 799;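 active = viability gain under doxorubicin at or above a set limit, the compound median plus 3 SD, cut at about 4.7% in these data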;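 note: MRP-1 overexpressing cells given doxorubicin 25 µM after compound pretreatment; 18-22 h compound pretreatment then 72 h with doxorubicin before readout; 0% = doxorubicin-only wells and 100% = vehicle-treated cells without doxorubicin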
Phagocyt inh = inhibitors of macrophage phagocytosis; J774A.1 macrophage IgG-bead phagocytosis, imaging; inhibition, % at 5 µM; 110,000 tested, 0.07% active; AID 1029;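 active = inhibition above the mean of the plate negative controls plus 5 SD, cut at about 13% in these data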;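 note: phagocytic index as fraction of beads internalized from green versus red external bead signal; plate controls were DMSO negative control for no effect and cytochalasin-D positive control for full effect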
MRP resist rev = MRP-mediated drug resistance reversal | H69AR cells + 2 uM doxorubicin, CellTiter-Glo, 72 h | differential viability (reversal), % at 10 µM | 85,000 tested, 0.04% active | AID 602;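 active = viability drop by adding the cancer drug above about 55%, with treated viability meeting a 40% cutoff, limit read from the data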;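 note: viability without doxorubicin minus viability with 2 µM doxorubicin for each compound; larger differential means the compound sensitizes cells more to doxorubicin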
Yeast life ext = extends the lifespan of yeast | S. cerevisiae growth with nicotinamide, OD615; deaD strain in restrictive glucose medium | inhibition of the nicotinamide effect, % at 10 µM | 130,000 tested, 0.68% active | AID 775;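 active = inhibition above a set limit, placed 3 SD over the median of all compounds, cut at about 26% in these data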;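 note: 0% = nicotinamide-treated wells and 100% = cells grown without nicotinamide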
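assay system = DeaD-strain S. cerevisiae | buffer or medium = restrictive glucose medium | reagent = 1.5 mM nicotinamide | compound = 10 µM single point, 0.25% DMSO | incubation = 48 h compound exposure at 30 °C, humidified | signal = OD615 measurement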
An asterisk follows results filed as active. Rows were chosen to be rich in hits. Some 2.1% of all compounds tested hit in one or more screens of this group.

Screening CC(c1ccco1)N(C(=O)c1ccccc1NS(=O)(=O)c1ccc(Cl)c([N+](=O)[O-])c1)c1ccccn1 (configuration not stated) returned BB579 growth dn -25, SDO1 yeast rescue -1.8, MRP-1 activ -6, Phagocyt inh -6 and Yeast life ext 40*.
COC(=O)c1nn(-c2cccc(C)c2)c2nnc(Cc3ccccc3)c(=O)n12 was read as BB579 growth dn -16, SDO1 yeast rescue 0.48, MRP-1 activ -1, Phagocyt inh -1 and Yeast life ext 26*.
For C=CS(=O)(=O)c1ccc(Oc2ccc(S(=O)(=O)C=C)cc2)cc1 the results were BB579 growth dn -46, SDO1 yeast rescue 0.79, MRP-1 activ -2, Phagocyt inh -7 and Yeast life ext 61*.
Cc1ccc2ccc(C(Nc3ccccn3)c3ccccc3)c(O)c2n1 (configuration not stated) was read as BB579 growth dn -57, SDO1 yeast rescue -0.2, MRP-1 activ -2, Phagocyt inh 0, MRP resist rev -5 and Yeast life ext -4.
Screening COc1ccc(-c2csc(NC(=O)c3cc(-c4cccs4)nc4ccccc34)n2)c(OC)c1 returned BB579 growth dn -4, SDO1 yeast rescue -1.2, MRP-1 activ 4.8*, Phagocyt inh -7 and Yeast life ext -2.
`CC(C)C(OC(=O)c1nsc(Cl)c1Cl)C(=O)NCc1ccc2c(c1)OCO2` (configuration not stated) gave BB579 growth dn -81, SDO1 yeast rescue -1, MRP-1 activ 0 and Yeast life ext -6.
Screening O=C1c2cc3ccccc3c(-c3ccccc3)c2C(=O)N1c1ccccn1 returned BB579 growth dn -11, SDO1 yeast rescue -0.31, MRP-1 activ -2, Phagocyt inh -3 and Yeast life ext 9.
`Cn1nc(-c2ccc(C(=O)O)cc2)c2ccccc2c1=O` gave BB579 growth dn -28, SDO1 yeast rescue -0.08, MRP-1 activ -2, Phagocyt inh 1, MRP resist rev 6 and Yeast life ext -3.
`O=C(NC(=S)Nc1ccccc1N1CCOCC1)c1ccc(-c2cccc(Cl)c2)o1` gave BB579 growth dn -41, SDO1 yeast rescue -0.05, MRP-1 activ 5.2*, Phagocyt inh -1 and Yeast life ext -1.
Screening COC(=O)c1c(C(=O)OC)c2oc3ccccc3n2c1Cl returned BB579 growth dn -17, SDO1 yeast rescue 0.36, MRP-1 activ -1, Phagocyt inh -1, MRP resist rev 3 and Yeast life ext -13.
`CCC1(C)N([O-])C(C)=C(c2ccccc2)[N+]1=O` (configuration not stated) gave BB579 growth dn -33, SDO1 yeast rescue 0.48, MRP-1 activ 0, Phagocyt inh 0, MRP resist rev 10 and Yeast life ext 10.
For COc1ccc(NC(=S)N2CCC(N(C)CCN3CCOCC3)CC2)cc1 the results were BB579 growth dn -16, SDO1 yeast rescue 0.95, MRP-1 activ -1, Phagocyt inh -9 and Yeast life ext 0.
CCOC(=O)C(=Cc1ccc(F)cc1)C(=O)OCC was read as BB579 growth dn -48, SDO1 yeast rescue -1, MRP-1 activ -7, Phagocyt inh 4 and Yeast life ext 78*.
`CCCn1c(C)cc(C(=O)COc2ncnc3sccc23)c1C` gave BB579 growth dn 0, SDO1 yeast rescue -1.1, MRP-1 activ -2, Phagocyt inh -3 and Yeast life ext 49*.
For CCOC(=O)CC1=NN(c2ccccc2)C(=O)/C1=C\c1ccc(OC)cc1OC the results were BB579 growth dn -27, SDO1 yeast rescue -0.51, MRP-1 activ -1, Phagocyt inh -12 and Yeast life ext 51*.
For CC(C)c1ccc2occ(-c3nn[nH]n3)c(=O)c2c1 the results were BB579 growth dn -27, SDO1 yeast rescue 0, MRP-1 activ -2, Phagocyt inh 2 and Yeast life ext 59*.
COc1ccc(N2C(=O)CCC(C(=O)NCCN3CCOCC3)C2c2ccc(OC)c(OC)c2)cc1 (configuration not stated) was read as BB579 growth dn -39, SDO1 yeast rescue -0.05, MRP-1 activ 1, Phagocyt inh 44*, MRP resist rev 20 and Yeast life ext -5.
Screening CC(C)C(C(=O)O)N1C(=O)/C(=C/c2cccn2C)SC1=S (configuration not stated) returned BB579 growth dn -34, SDO1 yeast rescue -0.3, MRP-1 activ -1, Phagocyt inh -6 and Yeast life ext 42*.
